Measured values of several laboratories.
Target: 3-phosphoinositide-dependent protein kinase 1 (PDPK1, Homo sapiens, UniProt O15530)
Sequence (O15530 1-556, as in one of the studies): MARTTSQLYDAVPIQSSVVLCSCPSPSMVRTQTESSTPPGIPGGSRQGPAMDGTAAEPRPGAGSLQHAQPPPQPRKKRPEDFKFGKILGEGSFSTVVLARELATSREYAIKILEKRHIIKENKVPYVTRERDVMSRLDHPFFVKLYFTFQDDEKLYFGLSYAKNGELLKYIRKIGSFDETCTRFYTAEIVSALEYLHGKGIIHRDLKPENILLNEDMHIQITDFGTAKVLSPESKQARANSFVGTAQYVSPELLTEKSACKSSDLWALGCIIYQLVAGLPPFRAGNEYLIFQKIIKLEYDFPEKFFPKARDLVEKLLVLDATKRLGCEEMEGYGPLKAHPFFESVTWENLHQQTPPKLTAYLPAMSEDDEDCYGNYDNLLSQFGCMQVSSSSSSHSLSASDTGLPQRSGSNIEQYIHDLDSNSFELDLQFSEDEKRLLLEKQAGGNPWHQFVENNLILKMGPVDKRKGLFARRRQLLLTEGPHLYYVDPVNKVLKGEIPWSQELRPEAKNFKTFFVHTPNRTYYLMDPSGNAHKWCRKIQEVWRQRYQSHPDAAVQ

Cc1sc(C(=O)NC2COC2)cc1-n1cc(NC(=O)Nc2c(F)cccc2Cl)cn1 — remaining activity (enzyme activity; inhibitor; 10 µM): 99.2%
CNC(=O)Nc1ccc2c(c1)[C@@]1(CC2)OC(=O)N(CC(=O)N(Cc2ccc(F)cc2)[C@@H](C)C(F)(F)F)C1=O — remaining binding (cell-free assay; competition with immobilised ligand; 1 µM): 85%
Nc1ncnc2occ(-c3ccc(NC(=O)Nc4cc(C(F)(F)F)ccc4F)cc3)c12 — remaining signal (cell-free assay; inhibitor; 20 µM): 4.3%
Cn1c(=O)n(-c2ccc(C(C)(C)C#N)cc2)c2c3cc(-c4cnc5ccccc5c4)ccc3ncc21 — remaining activity (enzyme activity; inhibitor; 10 µM): 98%
Cc1nc(N2CC[C@@H](O)C2)ncc1-c1cc(C(F)(F)F)cc2[nH]ncc12 — remaining binding (binding; competition with immobilised ligand; 1 µM): 100%
Nc1nc(Nc2ccccc2)sc1C(=O)c1c(F)cccc1F — remaining activity (enzyme activity; inhibitor; 10 µM): 65%
N#CCCc1ccc2c(c1)-c1[nH]c3ccc([N+](=O)[O-])cc3c1CC(=O)N2 — remaining signal (cell-free assay; 0.5 µM): 79.8%
CCCOc1ccc(OC)c(F)c1C(=O)c1ccc(C(=O)N[C@@H]2CNC[C@H]2NC(=O)c2ccc3[nH]ncc3c2)cc1 — remaining activity (enzyme activity; inhibitor; 10 µM): 102%
CCN(CC)CCNC(=O)c1c(C)[nH]c(/C=C2\C(=O)Nc3ccc(F)cc32)c1C — remaining signal (cell-free assay; 0.5 µM): 81.6%
Cc1cnc(NC2CCOCC2)nc1-n1cnc(C(=O)NC(CN)c2cc(F)cc(Cl)c2)c1 (centres unmarked) — remaining activity (enzyme activity; inhibitor; radiometric; 1 µM): 84%
O=C(O)[C@@H]1[C@@H](Cn2nnc3ccccc3c2=O)CC[C@H]1C(=O)c1ccc(OCCC2CCOCC2)cc1 — remaining binding (cell-free assay; competition with immobilised ligand; 1 µM): 80%
O=Nc1c(-c2c(O)[nH]c3ccccc23)[nH]c2ccccc12 — remaining signal (cell-free assay; 0.5 µM): 93%
CS(=O)(=O)N1CCCC(NC(=O)[C@H](CCC2CCCCC2)NC(=O)c2ccc(CNc3ncnc4c3nnn4-c3ccccc3)cc2)C1 (some centres unmarked) — remaining binding (cell-free assay; competition with immobilised ligand; 0.1 µM): 99%
CC(C)(C)c1nc(-c2cccc(NS(=O)(=O)c3c(F)cccc3F)c2F)c(-c2ccnc(N)n2)s1 — remaining activity (enzyme activity; inhibitor; radiometric; 1 µM): 94%
COc1cc(Cl)c(C(=O)N[C@@H](CN[C@H]2CC[C@@H](N)CC2)Cc2ccc(C#N)cc2)cc1-c1ccc(CN[C@H](C)c2ccc(C)cc2)o1 — remaining activity (enzyme activity; inhibitor; 1 µM): 73%
Cc1ccc(NC(=O)c2ccc(C)c(C(F)(F)F)c2)cc1C#Cc1nn(C2CCC(O)CC2)c2ncnc(N)c12 (centres unmarked) — remaining signal (cell-free assay; 10 µM): 113%
CCCCN(CCCC)C(=O)CN1C[C@H](c2cc(OC)c3c(c2)OCO3)[C@@H](C(=O)O)[C@@H]1CC(C)(C)CCC — remaining binding (cell-free assay; competition with immobilised ligand; 1 µM): 100%
O=C1Nc2ccc(Cl)cc2C1=Cc1cc(Cl)c(O)c(Cl)c1 — remaining signal (cell-free assay; 0.5 µM): 103%
O=C(O)c1cc(-c2ccc(C3CCNCC3)cc2)c2ccc(-c3ccc(C(F)(F)F)cc3)cc2c1 — remaining binding (cell-free assay; competition with immobilised ligand; 1 µM): 100%
C#Cc1cccc(Nc2ncnc3cc(OCCOC)c(OCCOC)cc23)c1 — remaining signal (cell-free assay; 0.5 µM): 83.8%
CNC(=O)c1cc(Oc2ccc(NC(=O)Nc3ccc(Cl)c(C(F)(F)F)c3)cc2)ccn1 — remaining binding (cell-free assay; competition with immobilised ligand; 0.1 µM): 100%
Cc1ccc(C(=O)Nc2ccc(CN3CCN(C)CC3)c(C(F)(F)F)c2)cc1C#Cc1cnc2cccnn12 — remaining activity (enzyme activity; inhibitor; 23.5 nM): 94%
Cc1ccc(C(=O)NCc2ccsc2)cc1C#Cc1cn(C(C)C)c2ncnc(N)c12 — activity vs control (enzyme activity; inhibitor; 1 µM): 98%
COc1cc(Nc2cnc(C#N)c(O[C@H](C)CN(C)C)n2)ncc1-c1cnn(C)c1 — remaining activity (enzyme activity; inhibitor; radiometric; 1 µM): 76%
CNC(=O)c1ccc(Nc2ncc(C(F)(F)F)c(NCc3nccnc3N(C)S(C)(=O)=O)n2)cc1 — remaining binding (cell-free assay; competition with immobilised ligand; 0.1 µM): 81%
Cc1cc(NC(=O)c2cccc3cc(-c4cccc5[nH]nc(N)c45)ccc23)ccc1F — activity vs control (enzyme activity; inhibitor; 0.1 µM): 101%
